According to ChEMBL document CHEMBL3870302, “Computer-aided identification, synthesis and evaluation of substituted thienopyrimidines as novel inhibitors of HCV replication” (Eur J Med Chem, 2016):

Experiments:
[1] = Selectivity index, ratio of CC50 for human HuH5.2 cells to EC50 for hepatitis C virus genotype 1b infected in human HuH5.2 cells; assay type: toxicity, cell-based; conditions: HuH5.2 cells, read-out: Ratio CC50/EC50
Procedure, shortened: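 Ratio of CC50 (MTS metabolic read-out, 72 h) to EC50 (replicon luciferase read-out, 72 h), both measured in parallel on Huh 5-2 genotype 1b replicon cells.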

[2] = tested on: Hepatitis C virus; assay: Antiviral activity against Hepatitis C virus genotype 1b infected in human HuH5.2 cells after 72 hrs by luciferase reporter gene assay; assay type: functional, cell-based, Hepacivirus hominis; conditions: Hepatitis C virus, genotype 1b, Huh-5-2, 72 h
Procedure, shortened: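 Huh 5-2 cells with genotype 1b I389luc-ubi-neo/NS3-3'/5.1 subgenomic replicon, seeded 6 500 cells/well in DMEM/10% FCS without Geneticin, overnight 37 °C. Compound (DMSO stock diluted in medium) in 1:5 four-step or 1:2 eight-step series, 72 h. Cells PBS-washed, lysed 5 min, luciferase luminescence read, converted to % untreated control; EC50 from dose-response curve, mean of ≥2 independent experiments.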

[3] = Inhibition of protease domain lacking Hepatitis C virus genotype 1b (con1) C-terminal His-tagged NS3 helicase ATP hydrolysis activity using ATP as substrate preincubated followed by substrate addition measured after 15 mins in presence of poly U RNA by malachite green-based assay; set-up: species or system Hepatitis C virus (isolate Con1)
[4] = Inhibition of Hepatitis C virus genotype 1b (con1) full length C-terminal His-tagged NS3 helicase expressed in Escherichia coli Rosette(DE3) assessed as inhibition of 5'-Cy5/3'-IAbRQ-labeled DNA unwinding activity by molecular beacon assay; set-up: species or system Hepatitis C virus (isolate Con1)
Procedure, shortened: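 Molecular beacon unwinding assay: 25 mM MOPS pH 6.5, 1.25 mM MgCl2, 5% DMSO, 5 µg/ml BSA, 0.01% Tween20, 0.05 mM DTT, 5 nM fluorescent DNA substrate, 12.5 nM NS3h, 1 mM ATP.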

[5] = Cytotoxicity against human HuH5.2 cells assessed as reduction in metabolic activity after 72 hrs by MTS assay; assay type: toxicity, cell-based, Huh-5-2; conditions: HuH5.2 cells
Procedure, shortened: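 Run in parallel with the replicon assay: Huh 5-2 replicon cells, 6 500 cells/well, compound series for 72 h at 37 °C, 5% CO2. Medium then replaced with 5% MTS in phenol red-free medium for 1.5 h. Absorbance at 498 nm expressed as % untreated cells; CC50 from dose-response curve as 50% reduction in metabolic activity, mean of ≥2 experiments.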

[6] = Inhibition of Cy5-labeled dT15 DNA binding to Hepatitis C virus genotype 1b (con1) NS3 helicase DNA by fluorescence polarization assay; set-up: species or system Hepatitis C virus (isolate Con1)
Procedure, shortened: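 Displacement of NS3h from a DNA oligonucleotide, 15 nM NS3h in 25 mM MOPS pH 7.5, 1.25 mM MgCl2, 0.0025 mg/ml BSA, 0.005% Tween20, 0.025 mM DTT.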

[7] = Inhibition of protease domain lacking Hepatitis C virus genotype 1b (con1) C-terminal His-tagged NS3 helicase ATP hydrolysis activity using ATP as substrate preincubated followed by substrate addition measured after 15 mins in absence of poly U RNA by malachite green-based assay; set-up: species or system Hepatitis C virus (isolate Con1)

EC50 [2] [nM]	EC90 [2] [nM]	IC50 [3] [µM]	IC50 [4] [mM]	IC50 [6] [µM]	IC50 [7] [µM]	SMILES	selectivity ratio [1]	CC50 at 72 h [5] [µM]
86.1	421	> 1000	> 1	827		C/C(=N\Nc1ncnc2sc3ccccc3c12)c1ccccc1O	134	11.5
		40	0.01	46	> 200	Cc1ccc2nc(-c3ccc4nc(-c5ccc(N)cc5)sc4c3)sc2c1S(=O)(=O)O		
2600	20100	780	> 1	> 1000	760	C/C(=N\Nc1ncnc2sc3c(c12)CCCC3)c1ccccc1O	59.2	154
72.3	192	> 1000	> 1	949		O=C(NNc1ncnc2sc3ccccc3c12)c1cnccn1	18.5	1.34
42900	83200	> 1000	> 1	675		O=S(=O)(NNc1ncnc2sc3c(c12)CCCC3)c1ccccn1	3.4	145
		5.1	0.0003	2	3.3	O=C(O)C1=CC(=C(c2ccc(O)c(C(=O)O)c2)c2ccc(O)c(C(=O)O)c2)C=CC1=O [AURINTRICARBOXYLIC ACID]		
502	945		> 1			O=C(NNc1ncnc2sc3c(c12)CCCC3)c1cc(O)ccc1O	199	99.9
594	1110		> 1			O=C(NNc1ncnc2sc3c(c12)CCC3)c1nc2ccccc2[nH]1	11.6	7.46
1180	1440		> 1			C/C(=N/Nc1ncnc2sc3c(c12)CCC3)c1ccccn1	11.9	14
< 697			> 1			C/C(=N\Nc1ncnc2sc3c(c12)CCCC3)c1ccc2ccccc2n1	> 10.4	7.23
273	567		> 1			O=C(NNc1ncnc2sc3c(c12)CCCC3)c1ccccc1O	233	63.6
314	671		> 1			O=C(NNc1ncnc2sccc12)c1ccccn1	445	138
221	352	333	0.25	> 1000	> 1000	O=C(NNc1ncnc2sc3c(c12)CCC3)c1ccccc1O	538	119
802	< 2240		> 1			C/C(=N/Nc1ncnc2sc3c(c12)CCC3)c1nc2ccccc2[nH]1	8.3	6.83
2340	3670		> 1			O=C(NNc1ncnc2sc3c(c12)CCC3)c1cc(O)ccc1O	84.6	198
803	1620		> 1			CCc1sc2ncnc(N/N=C(/C)c3cc(O)ccc3O)c2c1C	> 364	> 292
681	2140		> 1			O=C(NNc1ncnc2sc3ccccc3c12)c1cc(O)ccc1O	68.3	46.5
69	240		> 1			C/C(=N\Nc1nc(C)nc2sc3c(c12)CCCC3)c1cnccn1	> 42.7	> 3
61200	> 277000		> 1			C/C(=N\Nc1ncnc2sc3c(c12)CCCC3)c1cc2ccccc2[nH]1	0.42	26
